Where a SMILES comes first, the peptide text is derived from it. [ ]: non-standard residue; d: D form. Orn = NCCC[C@H](N)C(=O)O; Dab = NCC[C@H](N)C(=O)O; Dap = NC[C@H](N)C(=O)O
Experiments:
[1] = Antagonist activity against Streptococcus pneumoniae TIGR4-pcomX-lacZ strain expressing ComD2 receptor assessed as inhibition of ComD2 receptor activity by beta-galactosidase reporter gene assay
In short: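 TIGR4 pcomX::lacZ reporter grown on THY plates with 5% horse serum and 4 μg/mL chloramphenicol (8–9 h, 37 °C, 5% CO2). 2–3 colonies were grown overnight (15 h) in THY with chloramphenicol, diluted 1:10, and grown 3–4 h to OD600 0.20–0.25. Peptides were tested as competitive inhibitors against native CSP2. […] Three independent experiments.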

[2] = Antagonist activity against Streptococcus pneumoniae D39-pcomX-lacZ strain expressing ComD1 receptor assessed as inhibition of ComD1 receptor activity by beta-galactosidase reporter gene assay
In short: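 Reporter strains (pcomX::lacZ) grown on THY agar with 5% horse serum and 4 μg/mL chloramphenicol at 37 °C, 5% CO2; overnight THY broth culture diluted (1:50 D39, 1:10 TIGR4) and grown to early exponential phase (OD600 0.30–0.35 D39; 0.20–0.25 TIGR4). Primary screen at 10,000 nM peptide; EC50/IC50 from dose-response over a concentration range, three independent experiments, 95% confidence interval.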

[3] = Agonist activity against Streptococcus pneumoniae TIGR4-pcomX-lacZ strain expressing ComD2 receptor assessed as activation of ComD2 receptor activity by beta-galactosidase reporter gene assay
In short: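 Reporter strains (pcomX::lacZ) grown on THY agar with 5% horse serum and 4 μg/mL chloramphenicol at 37 °C, 5% CO2; overnight THY broth culture diluted (1:50 D39, 1:10 TIGR4) and grown to early exponential phase (OD600 0.30–0.35 D39; 0.20–0.25 TIGR4).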

[4] = Stability of the compound in CD-1 mouse assessed as drug degradation at 50 ug, iv by IVIS spectrum in vivo imaging analysis; assay type: ADME, organism-based; conditions: dose 50 µg
In short: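 Seven-week-old CD-1 mice (cohorts of 4–5) given Cy7.5-labelled peptide (50 μg/mouse) by retro-orbital i.v. injection, anaesthetized with 3% isoflurane and imaged by IVIS SpectrumCT fluorescence imaging.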

IC50 [1] [nM] | IC50 [2] [nM] | Compound | other results
> 1000 | – | CC[C@H](C)[C@H](NC(=O)[C@H](Cc1ccccc1)NC(=O)[C@H](CCN)NC(=O)[C@H](CCCNC(=N)N)NC(=O)[C@H](Cc1ccccc1)NC(=O)[C@H](Cc1ccccc1)NC(=O)[C@H](CCCN)NC(=O)[C@H](CO)NC(=O)[C@H](CC(C)C)NC(=O)[C@H](CCCNC(=N)N)NC(=O)[C@H](CCSC)NC(=O)[C@H](C)N)C(=O)N[C@@H](CC(C)C)C(=O)N[C@@H](CCC(N)=O)C(=O)N[C@@H](CCCNC(=N)N)C(=O)N[C@@H](CCCCN)C(=O)N[C@@H](CCCCN)C(=O)O (H-AMRLS[Orn]FFR[Dab]FILQRKK-OH) | –
> 1000 | – | CC[C@H](C)[C@H](NC(=O)[C@H](Cc1ccccc1)NC(=O)[C@H](CN)NC(=O)[C@H](CCCNC(=N)N)NC(=O)[C@H](Cc1ccccc1)NC(=O)[C@H](Cc1ccccc1)NC(=O)[C@H](CCCN)NC(=O)[C@H](CO)NC(=O)[C@H](CC(C)C)NC(=O)[C@H](CCCNC(=N)N)NC(=O)[C@H](CCSC)NC(=O)[C@H](C)N)C(=O)N[C@@H](CC(C)C)C(=O)N[C@@H](CCC(N)=O)C(=O)N[C@@H](CCCNC(=N)N)C(=O)N[C@@H](CCCCN)C(=O)N[C@@H](CCCCN)C(=O)O (H-AMRLS[Orn]FFR[Dap]FILQRKK-OH) | –
> 1000 | 784 | CC[C@H](C)[C@H](NC(=O)[C@H](Cc1ccccc1)NC(=O)[C@H](CCCCN)NC(=O)[C@H](CCCNC(=N)N)NC(=O)[C@H](Cc1ccccc1)NC(=O)[C@H](Cc1ccccc1)NC(=O)[C@H](CCN)NC(=O)[C@H](CO)NC(=O)[C@H](CC(C)C)NC(=O)[C@H](CCCNC(=N)N)NC(=O)[C@H](CCSC)NC(=O)[C@H](C)N)C(=O)N[C@@H](CC(C)C)C(=O)N[C@@H](CCC(N)=O)C(=O)N[C@@H](CCCNC(=N)N)C(=O)N[C@@H](CCCCN)C(=O)N[C@@H](CCCCN)C(=O)O (H-AMRLS[Dab]FFRKFILQRKK-OH) | –
– | 454 | CC[C@H](C)[C@H](NC(=O)[C@H](Cc1ccccc1)NC(=O)[C@H](CCCCN)NC(=O)[C@H](CCCNC(=N)N)NC(=O)[C@H](Cc1ccccc1)NC(=O)[C@H](Cc1ccccc1)NC(=O)[C@H](CN)NC(=O)[C@H](CO)NC(=O)[C@H](CC(C)C)NC(=O)[C@H](CCCNC(=N)N)NC(=O)[C@H](CCSC)NC(=O)[C@H](C)N)C(=O)N[C@@H](CC(C)C)C(=O)N[C@@H](CCC(N)=O)C(=O)N[C@@H](CCCNC(=N)N)C(=O)N[C@@H](CCCCN)C(=O)N[C@@H](CCCCN)C(=O)O (H-AMRLS[Dap]FFRKFILQRKK-OH) | EC50 [3]: 39.5 nM

Further lines, the compound ahead of its results:

Compound | IC50 [1] [nM] | IC50 [2] [nM] | other results
CC[C@H](C)[C@H](NC(=O)[C@H](Cc1ccccc1)NC(=O)[C@H](CC(=O)O)NC(=O)[C@H](CCCNC(=N)N)NC(=O)[C@H](Cc1ccccc1)NC(=O)[C@H](Cc1ccccc1)NC(=O)[C@H](CCCCN)NC(=O)[C@H](CO)NC(=O)[C@H](CC(C)C)NC(=O)[C@H](CCCNC(=N)N)NC(=O)[C@H](CCSC)NC(=O)[C@H](C)N)C(=O)N[C@@H](CC(C)C)C(=O)N[C@@H](CCC(N)=O)C(=O)N[C@@H](CCCNC(=N)N)C(=O)N[C@@H](CCCCN)C(=O)N[C@@H](CCCCN)C(=O)O | – | 85.7 | –
CC[C@H](C)[C@H](NC(=O)[C@H](Cc1ccccc1)NC(=O)[C@H](CCCN)NC(=O)[C@H](CCCNC(=N)N)NC(=O)[C@H](Cc1ccccc1)NC(=O)[C@H](Cc1ccccc1)NC(=O)[C@H](CCN)NC(=O)[C@H](CO)NC(=O)[C@H](CC(C)C)NC(=O)[C@H](CCCNC(=N)N)NC(=O)[C@H](CCSC)NC(=O)[C@H](C)N)C(=O)N[C@@H](CC(C)C)C(=O)N[C@@H](CCC(N)=O)C(=O)N[C@@H](CCCNC(=N)N)C(=O)N[C@@H](CCCCN)C(=O)N[C@@H](CCCCN)C(=O)O (H-AMRLS[Dab]FFR[Orn]FILQRKK-OH) | > 1000 | – | –
CC[C@H](C)[C@H](NC(=O)[C@H](Cc1ccccc1)NC(=O)[C@H](CCCCN)NC(=O)[C@H](CCCNC(=N)N)NC(=O)[C@H](Cc1ccccc1)NC(=O)[C@H](Cc1ccccc1)NC(=O)[C@H](CCCN)NC(=O)[C@H](CO)NC(=O)[C@H](CC(C)C)NC(=O)[C@H](CCCNC(=N)N)NC(=O)[C@H](CCSC)NC(=O)[C@H](C)N)C(=O)N[C@@H](CC(C)C)C(=O)N[C@@H](CCC(N)=O)C(=O)N[C@@H](CCCNC(=N)N)C(=O)N[C@@H](CCCCN)C(=O)N[C@@H](CCCCN)C(=O)O (H-AMRLS[Orn]FFRKFILQRKK-OH) | > 1000 | 339 | –
H-EMRISRIILDFLFLRKK-OH | – | – | EC50 [3]: 50.7 nM
H-AMRLSKFFRKFILQRKK-OH | – | 217 | –
CC[C@H](C)[C@H](NC(=O)[C@H](Cc1ccccc1)NC(=O)[C@H](CN)NC(=O)[C@H](CCCNC(=N)N)NC(=O)[C@H](Cc1ccccc1)NC(=O)[C@H](Cc1ccccc1)NC(=O)[C@H](CCN)NC(=O)[C@H](CO)NC(=O)[C@H](CC(C)C)NC(=O)[C@H](CCCNC(=N)N)NC(=O)[C@H](CCSC)NC(=O)[C@H](C)N)C(=O)N[C@@H](CC(C)C)C(=O)N[C@@H](CCC(N)=O)C(=O)N[C@@H](CCCNC(=N)N)C(=O)N[C@@H](CCCCN)C(=O)N[C@@H](CCCCN)C(=O)O (H-AMRLS[Dab]FFR[Dap]FILQRKK-OH) | > 1000 | – | –
CC[C@H](C)[C@H](NC(=O)[C@H](Cc1ccccc1)NC(=O)[C@H](CC(=O)O)NC(=O)[C@H](CCCNC(=N)N)NC(=O)[C@H](Cc1ccccc1)NC(=O)[C@H](Cc1ccccc1)NC(=O)[C@H](CCCCN)NC(=O)[C@H](CO)NC(=O)[C@H](CC(C)C)NC(=O)[C@H](CCCNC(=N)N)NC(=O)[C@H](CCSC)NC(=O)[C@H](CCC(=O)O)NC(=O)CCCCC[N+]1=C(/C=C/C2=CC(=C/C=C3\N(C)c4ccc5ccccc5c4C3(C)C)/CCC2)C(C)(C)c2ccc3ccccc3c21)C(=O)N[C@@H](CC(C)C)C(=O)N[C@@H](CCC(N)=O)C(=O)N[C@@H](CCCNC(=N)N)C(=O)N[C@@H](CCCCN)C(=O)N[C@@H](CCCCN)C(=O)O | – | – | Drug degradation [4]: 36 h
CC[C@H](C)[C@H](NC(=O)[C@H](Cc1ccccc1)NC(=O)[C@H](CCN)NC(=O)[C@H](CCCNC(=N)N)NC(=O)[C@H](Cc1ccccc1)NC(=O)[C@H](Cc1ccccc1)NC(=O)[C@H](CCN)NC(=O)[C@H](CO)NC(=O)[C@H](CC(C)C)NC(=O)[C@H](CCCNC(=N)N)NC(=O)[C@H](CCSC)NC(=O)[C@H](C)N)C(=O)N[C@@H](CC(C)C)C(=O)N[C@@H](CCC(N)=O)C(=O)N[C@@H](CCCNC(=N)N)C(=O)N[C@@H](CCCCN)C(=O)N[C@@H](CCCCN)C(=O)O (H-AMRLS[Dab]FFR[Dab]FILQRKK-OH) | > 1000 | – | –
CC[C@H](C)[C@H](NC(=O)[C@H](Cc1ccccc1)NC(=O)[C@H](CCCN)NC(=O)[C@H](CCCNC(=N)N)NC(=O)[C@H](Cc1ccccc1)NC(=O)[C@H](Cc1ccccc1)NC(=O)[C@H](CCCN)NC(=O)[C@H](CO)NC(=O)[C@H](CC(C)C)NC(=O)[C@H](CCCNC(=N)N)NC(=O)[C@H](CCSC)NC(=O)[C@H](C)N)C(=O)N[C@@H](CC(C)C)C(=O)N[C@@H](CCC(N)=O)C(=O)N[C@@H](CCCNC(=N)N)C(=O)N[C@@H](CCCCN)C(=O)N[C@@H](CCCCN)C(=O)O (H-AMRLS[Orn]FFR[Orn]FILQRKK-OH) | > 1000 | – | –

Source: ChEMBL document CHEMBL5143675, “Attenuating the Streptococcus pneumoniae Competence Regulon Using Urea-Bridged Cyclic Dominant-Negative Competence-Stimulating Peptide Analogs” (J Med Chem, 2022)
